IDH1 mut inh = blocks human IDH1 R132H reductase activity | inhibition, % at 10 µM | O75874 | hit rate 0.18% among 70,000 | diaphorase/resazurin fluorescence, 60 min; in the data active = inhibition above about 34%; inconclusive = no clear call, values can overlap the other calls; inactive = below about 11%;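 also: 0% = DMSO and 100% = no enzyme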
Target sequence (O75874 whole entry R132H): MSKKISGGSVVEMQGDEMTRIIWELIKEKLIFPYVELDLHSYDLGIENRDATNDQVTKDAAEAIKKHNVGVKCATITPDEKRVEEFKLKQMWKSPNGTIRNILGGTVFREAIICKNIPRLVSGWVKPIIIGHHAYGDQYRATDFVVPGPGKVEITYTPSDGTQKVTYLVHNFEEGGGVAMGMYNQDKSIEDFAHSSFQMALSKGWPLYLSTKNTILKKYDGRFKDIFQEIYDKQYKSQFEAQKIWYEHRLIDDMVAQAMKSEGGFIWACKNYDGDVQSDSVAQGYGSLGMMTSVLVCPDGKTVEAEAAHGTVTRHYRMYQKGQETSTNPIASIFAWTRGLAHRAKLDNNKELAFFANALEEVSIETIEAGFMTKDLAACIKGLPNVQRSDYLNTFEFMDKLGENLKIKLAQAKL
T cruzi growth-1 = blocks T. cruzi growth in NIH3T3 culture; T. cruzi beta-gal in NIH3T3, GalScreen luminescence, 90 h; inhibition, % at 8.34 µM; hit rate 5.9% among 77,000;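 active = mean inhibition above about 93%, with at least 55% of replicates each passing it, limit read from the data, passing the limit was not always enough; inconclusive = only one of those two conditions holds; inactive = neither condition holds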
Pf Dd2 inh = inhibitors of Plasmodium falciparum Dd2 growth; activity change, % at 10 µM; P. falciparum Dd2 growth, SYBR Green, 72 h; hits give low values; hit rate 2.3% among 94,000; in the data active = activity change below about -80%; inconclusive = no clear call, values can overlap the other calls
KDM4C inh = inhibitors of human demethylase GASC-1 KDM4C; Q9H3R0; GST-KDM4C 2-372, H3K9me3 peptide, LANCE TR-FRET; inhibition, % at 12.5 µM; hit rate 0.15% among 96,000; AID 720574;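 active = mean replicate inhibition above about 25%, with at least 55% of replicates also reaching it, limit read from the data, passing the limit was not always enough; inconclusive = only one of those two conditions met; inactive = neither condition met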
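Material: N-terminal GST-fused human GASC-1 (KDM4C) fragment, residues 2-372. Input: 10 nM enzyme. Incubation: enzyme reaction 30 min, then detection 60 min, both room temperature. Doses: one test concentration per compound. Read-out basis: inhibition from TR-FRET ratio decrease. Detection: LANCE TR-FRET, excitation 340 nm, emissions 618 and 671 nm.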
T cruzi growth-2 = Trypanosoma cruzi proliferation inhibition | shares compounds with T cruzi growth-1 | T. cruzi beta-gal in NIH3T3, GalScreen luminescence, 90 h | inhibition, % at 8.35 µM | hit rate 72% among 5,600;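 active = mean replicate inhibition above about 95% and at least 55% of replicates individually reaching it, limit read from the data; inconclusive = only one of the two criteria is met; inactive = neither criterion is met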
T cruzi growth-3 = blocks T. cruzi growth in NIH3T3 host cells; shares compounds with T cruzi growth-1; T. cruzi beta-gal in NIH3T3, GalScreen luminescence, 90 h; inhibition, % at 2.09 µM; hit rate 21% among 5,600; AID 651740;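 active = mean inhibition above about 95%, with at least 55% of replicates also reaching it, limit read from the data; inconclusive = meets just one of the two conditions; inactive = meets neither condition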;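 also: plate controls were neutral control median for no effect and positive control median for full effect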
3T3 cytotox = NIH/3T3 (mouse) viability loss | shares compounds with T cruzi growth-1 | NIH/3T3 viability, CellTiter-Glo ATP luminescence, 90 h | cytotoxicity (signal decrease), % at 8.35 µM | hit rate 14% among 5,600 | AID 651742;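 active = mean signal decrease across replicates above about 35% based on untreated-well scatter, with enough replicates individually passing, limit read from the data; inconclusive = no rule stated though some were filed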;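 also: 0% = median of neutral control wells and 100% = median of positive control wells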
NIH3T3 tox 2 = NIH/3T3 (mouse) viability loss | shares compounds with T cruzi growth-1 | NIH/3T3 viability, CellTiter-Glo ATP luminescence, 90 h | inhibition, % at 24.9 µM | hit rate 56% among 5,600 | AID 651744;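 active = mean loss of cell viability signal at or above a set limit, and enough replicates individually reaching it; inconclusive = meets only the mean limit or only the replicate share; inactive = meets neither condition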;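 also: 0% = median of neutral control wells and 100% = median of positive control wells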
* marks the source's active call; other numbers are inactive results; ? = inconclusive; · = no result shown. Most compounds without a hit are left out; they make up all but 5.8% or so of the library.

SMILES	IDH1 mut inh	T cruzi growth-1	Pf Dd2 inh	KDM4C inh	T cruzi growth-2	T cruzi growth-3	3T3 cytotox	NIH3T3 tox 2
C[C@@H]1CN([C@@H](C)CO)S(=O)(=O)c2ccc(C#CCN(C)C)cc2O[C@@H]1CN(C)Cc1ccc2c(c1)OCO2	-0.5	84.9	-54.1	2.7	·	·	·	·
O=C(COc1ccc(C(=O)Nc2cccc(C(F)(F)F)c2)cc1)Nc1cccc(Cl)c1	0.0	·	·	·	·	·	·	·
O=S(=O)(c1cccs1)N1CCCCN2[C@H](CO)[C@H](c3ccc(C4=CCCCC4)cc3)[C@@H]2C1	·	118.0*	-0.8	·	101.4*	93.6	23.0	51.3*
C[C@H]1CN([C@@H](C)CO)C(=O)c2cccc(NC(=O)c3nc4ccccc4s3)c2O[C@H]1CN(C)S(=O)(=O)c1ccccc1	·	77.0	-32.5	-1.1	·	·	·	·
OC[C@@H]1[C@H](c2ccc(C3=CCCC3)cc2)[C@H]2CN(Cc3cncnc3)CCCCN12	·	?	-26.6	-0.8	88.0	69.0	13.8	45.8*
CC(C)NC(=O)N1[C@H](CO)[C@H](c2ccc(C#CC3CCCCC3)cc2)[C@@H]1C#N	·	106.7*	-32.5	-1.1	97.7*	115.5*	30.5	53.9*
C[C@@H]1CN([C@@H](C)CO)C(=O)c2cc(C#CCN(C)C)cnc2O[C@H]1CN(C)S(=O)(=O)c1ccccc1	-0.5	97.3*	-13.5	3.3	101.6*	86.8	-23.2	-5.7
C[C@@H]1CN([C@H](C)CO)C(=O)c2cccc(NC(=O)NC3CCCCC3)c2O[C@H]1CN(C)Cc1ccc(Oc2ccccc2)cc1	·	?	-11.2	0.3	98.4*	107.7*	-13.8	104.4*
O=C(COc1ccc(C(=O)Nc2cccc(C(F)(F)F)c2)cc1)Nc1ccccc1	0.6	·	·	·	·	·	·	·
C[C@H](CO)N1C[C@H](C)[C@H](CN(C)S(=O)(=O)c2ccc(F)cc2)Oc2ncc(C#Cc3ccc(C(F)(F)F)cc3)cc2C1=O	-1.0	111.9*	-49.0	-4.3	104.5*	102.9*	25.9	35.4*
N#C[C@@H]1N[C@@H](CO)[C@H]1c1ccc(C#Cc2ccc(F)cc2)cc1	·	?	3.2	-3.4	92.5	32.3	-31.2	10.8
COc1ccc(C#Cc2ccc([C@@H]3[C@@H](CO)N4CCCCN(Cc5ccncc5)C[C@H]34)cc2)cc1	·	?	-73.9	2.3	100.0*	?	89.3*	105.0*
COc1ccc(NC(=O)Nc2ccc3c(c2)C(=O)N([C@H](C)CO)C[C@H](C)[C@H](CN(C)S(=O)(=O)c2cccs2)OCCCC[C@@H](C)O3)cc1	-2.8	-21.5	-57.8	-2.6	·	·	·	·
C[C@@H]1CN([C@@H](C)CO)S(=O)(=O)c2ccc(C#Cc3ccccn3)cc2O[C@@H]1CN(C)Cc1ccc(F)cc1	0.0	99.9*	-29.4	-13.5	106.8*	87.4	38.0*	-6.8
O=C(NCCN1CCCCC1)[C@@H]1[C@@H](CO)[C@@H]2Cn3c(cccc3=O)[C@H]1N2C(=O)C1CCCCC1	·	62.7	9.2	-1.5	·	·	·	·
C[C@@H]1CN([C@@H](C)CO)C(=O)c2cc(NC(=O)NC3CCCCC3)ccc2O[C@@H]1CN(C)S(=O)(=O)c1ccccc1	0.1	·	19.6	0.3	·	·	·	·
C[C@@H]1CN([C@@H](C)CO)S(=O)(=O)c2ccc(C#Cc3cccc(F)c3)cc2O[C@@H]1CN(C)S(=O)(=O)c1cn(C)cn1	-3.1	94.3	-17.4	0.5	·	·	·	·
CCC(=O)N1CC2(CN(C(=O)Nc3ccc(F)cc3)C2)c2c([nH]c3cc(OC)ccc23)[C@H]1CO	·	·	-52.0	-0.6	·	·	·	·
CCCC#Cc1ccc([C@H]2[C@H]3CN(Cc4ccncc4)CCCCN3[C@H]2CO)cc1	·	94.9*	-24.7	-0.7	105.0*	56.3	42.3*	80.7*
CC(C)C#Cc1ccc2c(c1)O[C@H](CN(C)C(=O)c1cccc(F)c1)[C@@H](C)CN([C@@H](C)CO)S2(=O)=O	0.2	101.3*	-51.9	-2.0	102.6*	52.3	13.4	34.5*
C[C@@H]1CN([C@H](C)CO)C(=O)c2cc(NS(=O)(=O)c3ccccc3)ccc2O[C@@H](C)CCCCO[C@H]1CN(C)S(=O)(=O)c1ccccc1	·	54.9	-18.8	0.7	·	·	·	·
